The text below walks through data of ChEMBL document CHEMBL1152993, “Telithromycin and quinupristin-dalfopristin induce delayed death in Plasmodium falciparum” (Antimicrob Agents Chemother, 2008).

≈ marks a conversion by molar mass, not a printed value. Calls of active or inactive are those of the source. The rule behind the calls is not given here.

The test system of series [1] is Plasmodium falciparum. In words: Antiplasmodial activity after 48 hrs against Plasmodium falciparum 3D7 as Malstat LDH activity. Format: functional, organism-based. Particulars: for IC50: 3D7, 48 h. In a few lines:
(§1)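 Synchronized ring-stage 3D7 plated at 1% parasitemia. Drugs tested at 1 nM to 100 μM, dissolved in DMSO or water; 0.5% DMSO was the negative control. Cultures kept 48, 72, 96 or 120 h, with medium changed at day 3. Viability read by Malstat parasite lactate dehydrogenase activity. IC50 reported as mean ± SEM.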

Series [2] has as its system Plasmodium falciparum. In words: Antiplasmodial activity after 72 hrs against Plasmodium falciparum 3D7 as Malstat LDH activity. The series is classed as functional, organism-based. Particulars: for IC50: 3D7, 72 h. In outline: as §1
The test system of series [3] is Plasmodium falciparum. Briefly: Antiplasmodial activity after 96 hrs against Plasmodium falciparum 3D7 as Malstat LDH activity. Particulars: for IC50: 3D7, 96 h. The series is classed as functional, organism-based. In outline: as §1
Series [4] relates to Plasmodium falciparum. In words: Antiplasmodial activity after 120 hrs against Plasmodium falciparum 3D7 as Malstat LDH activity. The series is classed as functional, organism-based. Particulars: for IC50: 3D7, 120 h. In outline: as §1
Series [5] concerns Plasmodium falciparum. In words: Antiplasmodial activity against Plasmodium falciparum 3D7 as early schizont maturation arrest at IC50 after 48-120 hrs by giemsa stain. Format: functional, organism-based. In a few lines: (§2)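 Synchronized 3D7 cultures exposed to drug at the 96-h IC50 over three life cycles, with 0.5% DMSO as untreated control. Giemsa smears were taken at 48, 72, 96 and 120 h, and developmental stages were counted at each time point.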

The subject of series [6] is Plasmodium falciparum. In words: Relative activity against Plasmodium falciparum 3D7 as IC50 ratio after 48 and 96 hrs. The series is classed as functional.
Series [7] relates to Plasmodium falciparum. In words: Antiplasmodial activity against Plasmodium falciparum 3D7 assessed as multiple-nuclei schizont arrest at IC50 after 96 hrs by transmission electron microscopy. The series is classed as functional, organism-based. In outline: (§3)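 Cultures exposed to drug at the 96-h IC50 and collected after 96 h of treatment. Fixed in 1% glutaraldehyde and 4% paraformaldehyde in PBS, then processed for transmission electron microscopy to assess schizont stage and morphology. Untreated parasites served as comparison.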

Series [8] has as its system Plasmodium falciparum. Briefly: Antiplasmodial activity against Plasmodium falciparum 3D7 as delayed first replication cycle at IC50 after 48-120 hrs by giemsa stain. Format: functional. In outline: as §2
Series [9] is described as follows: Cmax in human at 12 mg/kg administered as single oral dose. The series is classed as ADME, organism-based. Further details: dose 12 mg/kg, route oral. Conditions: in vivo.
Series [10] deals with Plasmodium falciparum. Briefly: Antiplasmodial activity against Plasmodium falciparum 3D7 as late trophozoite to early schizont arrest at IC50 after 48-120 hrs by giemsa stain. Format: functional, organism-based. In outline:
as §2

Series [11] concerns Plasmodium falciparum. In words: Antiplasmodial activity against Plasmodium falciparum 3D7 as 2xnuclei schizont arrest at IC50 after 96 hrs by transmission electron microscopy. Format: functional, organism-based. In a few lines:
as §3

The test system of series [12] is Plasmodium falciparum. Briefly: Antiplasmodial activity as ED50 against parasite growth after 48 hrs for Plasmodium falciparum 3D7. Particulars: 3D7, 48 h. Format: functional, organism-based. In a few lines: as §1
Series [13] relates to Plasmodium falciparum. In words: Antiplasmodial activity as ED50 against parasite growth after 96 hrs for Plasmodium falciparum 3D7. Format: functional, organism-based. Conditions: 3D7, 96 h. In a few lines: as §1
For series [14], the system named is Plasmodium falciparum. In words: Antiplasmodial activity against Plasmodium falciparum 3D7 as delayed maturation in first replication and early second cycle arrest at IC50. Format: functional, organism-based. In a few lines: as §2

What is called IC50 is the concentration that inhibits the measured activity by half. Read a high IC50 as lower potency. Turning to `C[C@H]1c2cccc(O)c2C(=O)C2=C(O)[C@]3(O)C(=O)C(C(N)=O)=C(O)[C@@H](N(C)C)[C@@H]3[C@@H](O)[C@@H]21.O` [DOXYCYCLINE], the IC50 came out at 5420 nM in series [1], 1490 nM in [2], 720 nM in [3] and 120 nM in series [4]. Besides, the outcome in series [5] and in series [7] was Active. For the same compound, in series [6], the “Ratio IC50” value is given as 10.
What is called Cmax is the highest concentration seen after dosing. As for `CC[C@H]1OC(=O)[C@H](C)C(=O)[C@H](C)[C@@H](O[C@@H]2O[C@H](C)C[C@H](N(C)C)[C@H]2O)[C@](C)(OC)C[C@@H](C)C(=O)[C@H](C)[C@H]2N(CCCCn3cnc(-c4cccnc4)c3)C(=O)O[C@]12C` [TELITHROMYCIN], the IC50 is 8080 nM in series [1]; 1040 nM in series [2]; 280 nM in [3]; 440 nM in [4]; 6.56 µg/mL (≈ 8.08 µM) in series [12]; 0.23 µg/mL (≈ 0.283 µM) in series [13]. The same compound registered an Activity in series [8] of 5 h. In series [9], the Cmax was found to be 1900 ng/mL. In addition, the result in series [10], in series [11] and in [14] was Active.
As for `CC(=O)NC[C@H]1CN(c2ccc(N3CCOCC3)c(F)c2)C(=O)O1`, the outcome in series [1], in [2], in series [3] and in [4] was inactive.
With `CC[C@H]1OC(=O)[C@H](C)[C@@H](O[C@H]2C[C@@](C)(OC)[C@@H](O)[C@H](C)O2)[C@H](C)[C@@H](O[C@@H]2O[C@H](C)C[C@H](N(C)C)[C@H]2O)[C@](C)(O)C[C@@H](C)CN(C)[C@H](C)[C@@H](O)[C@]1(C)O` [AZITHROMYCIN], the half-inhibitory concentration (IC50) turned out to be 9040 nM in series [1], 4570 nM in [2], 940 nM in series [3] and 410 nM in series [4]. Further, the outcome in [5] and in series [7] was Active. In addition, the “Ratio IC50” value in [6] was 10.
